Measured values taken from ChEMBL document CHEMBL4251626, “4β-amidotriazole linked podophyllotoxin congeners: DNA topoisomerase-IIα inhibition and potential anticancer agents for prostate cancer” (Eur J Med Chem, 2018).

System: HepG2
Experiment: Antiproliferative activity against human HepG2 cells after 48 hrs by MTT assay
Type: functional, cell-based
Details: HepG2, 48 h
How it was run: (§1)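 Cells in DMEM/10% FBS pre-incubated 24 h at 37 °C, then compound-treated 48 h (10 mM DMSO stock diluted in medium). MTT (10 µL of 5 mg/mL) added for 4 h; formazan dissolved in DMSO, absorbance read at 570 nm. IC50 = 50% inhibitory concentration, mean of three individual experiments.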

Row | SMILES | IC50
1 | COc1cc([C@@H]2c3cc4c(cc3C(NC(=O)c3cn(Cc5ccc(Cl)cc5)nn3)[C@H]3COC(=O)[C@H]23)OCO4)cc(OC)c1OC (single isomer, unassigned) | 3.54 µM
2 | COc1ccc(Cn2cc(C(=O)NC3c4cc5c(cc4[C@@H](c4cc(OC)c(OC)c(OC)c4)[C@H]4C(=O)OC[C@H]34)OCO5)nn2)cc1 (single isomer, unassigned) | 1.96 µM
3 | COc1cc([C@@H]2c3cc4c(cc3C(NC(=O)c3cn(-c5ccccc5)nn3)[C@H]3COC(=O)[C@H]23)OCO4)cc(OC)c1OC (single isomer, unassigned) | 1.94 µM
4 | COc1cc([C@@H]2c3cc4c(cc3C(NC(=O)c3cn(Cc5ccccc5)nn3)[C@H]3COC(=O)[C@H]23)OCO4)cc(OC)c1OC (single isomer, unassigned) | 13.1 µM
5 | COc1cc(OC)cc(-n2cc(C(=O)NC3c4cc5c(cc4[C@@H](c4cc(OC)c(OC)c(OC)c4)[C@H]4C(=O)OC[C@H]34)OCO5)nn2)c1 (single isomer, unassigned) | 13.8 µM
6 | COc1cc(Cn2cc(C(=O)NC3c4cc5c(cc4[C@@H](c4cc(OC)c(OC)c(OC)c4)[C@H]4C(=O)OC[C@H]34)OCO5)nn2)cc(OC)c1OC (single isomer, unassigned) | 0.957 µM
7 | COc1cccc(Cn2cc(C(=O)NC3c4cc5c(cc4[C@@H](c4cc(OC)c(OC)c(OC)c4)[C@H]4C(=O)OC[C@H]34)OCO5)nn2)c1 (single isomer, unassigned) | 9.88 µM
8 | COc1cc([C@@H]2c3cc4c(cc3C(NC(=O)c3cn(Cc5ccc(F)cc5)nn3)[C@H]3COC(=O)[C@H]23)OCO4)cc(OC)c1OC (single isomer, unassigned) | 34.1 µM

System: DU-145
Experiment: Antiproliferative activity against human DU145 cells after 48 hrs by MTT assay
Type: functional, cell-based
Details: DU-145, 48 h
How it was run: as §1

Row | SMILES | IC50
9 | COc1cc([C@@H]2c3cc4c(cc3C(NC(=O)c3cn(Cc5ccc(Cl)cc5)nn3)[C@H]3COC(=O)[C@H]23)OCO4)cc(OC)c1OC (single isomer, unassigned) | 2.37 µM
10 | COc1ccc(Cn2cc(C(=O)NC3c4cc5c(cc4[C@@H](c4cc(OC)c(OC)c(OC)c4)[C@H]4C(=O)OC[C@H]34)OCO5)nn2)cc1 (single isomer, unassigned) | 1.76 µM
11 | COc1cc([C@@H]2c3cc4c(cc3C(NC(=O)c3cn(-c5ccccc5)nn3)[C@H]3COC(=O)[C@H]23)OCO4)cc(OC)c1OC (single isomer, unassigned) | 1.31 µM
12 | COc1cc([C@@H]2c3cc4c(cc3C(NC(=O)c3cn(Cc5ccccc5)nn3)[C@H]3COC(=O)[C@H]23)OCO4)cc(OC)c1OC (single isomer, unassigned) | 17.1 µM
13 | COc1cc(OC)cc(-n2cc(C(=O)NC3c4cc5c(cc4[C@@H](c4cc(OC)c(OC)c(OC)c4)[C@H]4C(=O)OC[C@H]34)OCO5)nn2)c1 (single isomer, unassigned) | 11.7 µM
14 | COc1cc(Cn2cc(C(=O)NC3c4cc5c(cc4[C@@H](c4cc(OC)c(OC)c(OC)c4)[C@H]4C(=O)OC[C@H]34)OCO5)nn2)cc(OC)c1OC (single isomer, unassigned) | 8.54 µM
15 | COc1cccc(Cn2cc(C(=O)NC3c4cc5c(cc4[C@@H](c4cc(OC)c(OC)c(OC)c4)[C@H]4C(=O)OC[C@H]34)OCO5)nn2)c1 (single isomer, unassigned) | 12.4 µM
16 | COc1cc([C@@H]2c3cc4c(cc3C(NC(=O)c3cn(Cc5ccc(F)cc5)nn3)[C@H]3COC(=O)[C@H]23)OCO4)cc(OC)c1OC (single isomer, unassigned) | 22.8 µM

System: A549
Experiment: Antiproliferative activity against human A549 cells after 48 hrs by MTT assay
Type: functional, cell-based
Details: A549, 48 h
How it was run: as §1

Row | SMILES | IC50
17 | COc1cc([C@@H]2c3cc4c(cc3C(NC(=O)c3cn(Cc5ccc(Cl)cc5)nn3)[C@H]3COC(=O)[C@H]23)OCO4)cc(OC)c1OC (single isomer, unassigned) | 8.06 µM
18 | COc1ccc(Cn2cc(C(=O)NC3c4cc5c(cc4[C@@H](c4cc(OC)c(OC)c(OC)c4)[C@H]4C(=O)OC[C@H]34)OCO5)nn2)cc1 (single isomer, unassigned) | 5.82 µM
19 | COc1cc([C@@H]2c3cc4c(cc3C(NC(=O)c3cn(-c5ccccc5)nn3)[C@H]3COC(=O)[C@H]23)OCO4)cc(OC)c1OC (single isomer, unassigned) | 1.82 µM
20 | COc1cc([C@@H]2c3cc4c(cc3C(NC(=O)c3cn(Cc5ccccc5)nn3)[C@H]3COC(=O)[C@H]23)OCO4)cc(OC)c1OC (single isomer, unassigned) | 13.3 µM
21 | COc1cc(OC)cc(-n2cc(C(=O)NC3c4cc5c(cc4[C@@H](c4cc(OC)c(OC)c(OC)c4)[C@H]4C(=O)OC[C@H]34)OCO5)nn2)c1 (single isomer, unassigned) | 17.7 µM
22 | COc1cc(Cn2cc(C(=O)NC3c4cc5c(cc4[C@@H](c4cc(OC)c(OC)c(OC)c4)[C@H]4C(=O)OC[C@H]34)OCO5)nn2)cc(OC)c1OC (single isomer, unassigned) | 14.7 µM
23 | COc1cccc(Cn2cc(C(=O)NC3c4cc5c(cc4[C@@H](c4cc(OC)c(OC)c(OC)c4)[C@H]4C(=O)OC[C@H]34)OCO5)nn2)c1 (single isomer, unassigned) | 21.3 µM
24 | COc1cc([C@@H]2c3cc4c(cc3C(NC(=O)c3cn(Cc5ccc(F)cc5)nn3)[C@H]3COC(=O)[C@H]23)OCO4)cc(OC)c1OC (single isomer, unassigned) | 75.7 µM

System: NIH3T3
Experiment: Antiproliferative activity against mouse NIH/3T3 cells after 48 hrs by MTT assay
Type: cell-based
Details: NIH3T3, 48 h
How it was run: as §1

Row | SMILES | IC50
25 | COc1cc([C@@H]2c3cc4c(cc3C(NC(=O)c3cn(Cc5ccc(Cl)cc5)nn3)[C@H]3COC(=O)[C@H]23)OCO4)cc(OC)c1OC (single isomer, unassigned) | 81.3 µM
26 | COc1ccc(Cn2cc(C(=O)NC3c4cc5c(cc4[C@@H](c4cc(OC)c(OC)c(OC)c4)[C@H]4C(=O)OC[C@H]34)OCO5)nn2)cc1 (single isomer, unassigned) | 67 µM
27 | COc1cc([C@@H]2c3cc4c(cc3C(NC(=O)c3cn(-c5ccccc5)nn3)[C@H]3COC(=O)[C@H]23)OCO4)cc(OC)c1OC (single isomer, unassigned) | 53.9 µM
28 | COc1cc([C@@H]2c3cc4c(cc3C(NC(=O)c3cn(Cc5ccccc5)nn3)[C@H]3COC(=O)[C@H]23)OCO4)cc(OC)c1OC (single isomer, unassigned) | 67 µM
29 | COc1cc(OC)cc(-n2cc(C(=O)NC3c4cc5c(cc4[C@@H](c4cc(OC)c(OC)c(OC)c4)[C@H]4C(=O)OC[C@H]34)OCO5)nn2)c1 (single isomer, unassigned) | 77 µM
30 | COc1cc(Cn2cc(C(=O)NC3c4cc5c(cc4[C@@H](c4cc(OC)c(OC)c(OC)c4)[C@H]4C(=O)OC[C@H]34)OCO5)nn2)cc(OC)c1OC (single isomer, unassigned) | 62 µM
31 | COc1cccc(Cn2cc(C(=O)NC3c4cc5c(cc4[C@@H](c4cc(OC)c(OC)c(OC)c4)[C@H]4C(=O)OC[C@H]34)OCO5)nn2)c1 (single isomer, unassigned) | 74.1 µM
32 | COc1cc([C@@H]2c3cc4c(cc3C(NC(=O)c3cn(Cc5ccc(F)cc5)nn3)[C@H]3COC(=O)[C@H]23)OCO4)cc(OC)c1OC (single isomer, unassigned) | 91.1 µM

System: HT-29
Experiment: Antiproliferative activity against human HT-29 cells after 48 hrs by MTT assay
Type: functional, cell-based
Details: HT-29, 48 h
How it was run: as §1

Row | SMILES | IC50
33 | COc1cc([C@@H]2c3cc4c(cc3C(NC(=O)c3cn(Cc5ccc(Cl)cc5)nn3)[C@H]3COC(=O)[C@H]23)OCO4)cc(OC)c1OC (single isomer, unassigned) | 23.7 µM
34 | COc1ccc(Cn2cc(C(=O)NC3c4cc5c(cc4[C@@H](c4cc(OC)c(OC)c(OC)c4)[C@H]4C(=O)OC[C@H]34)OCO5)nn2)cc1 (single isomer, unassigned) | 17.5 µM
35 | COc1cc([C@@H]2c3cc4c(cc3C(NC(=O)c3cn(-c5ccccc5)nn3)[C@H]3COC(=O)[C@H]23)OCO4)cc(OC)c1OC (single isomer, unassigned) | 5.37 µM
36 | COc1cc([C@@H]2c3cc4c(cc3C(NC(=O)c3cn(Cc5ccccc5)nn3)[C@H]3COC(=O)[C@H]23)OCO4)cc(OC)c1OC (single isomer, unassigned) | 19.1 µM
37 | COc1cc(OC)cc(-n2cc(C(=O)NC3c4cc5c(cc4[C@@H](c4cc(OC)c(OC)c(OC)c4)[C@H]4C(=O)OC[C@H]34)OCO5)nn2)c1 (single isomer, unassigned) | 19.6 µM
38 | COc1cc(Cn2cc(C(=O)NC3c4cc5c(cc4[C@@H](c4cc(OC)c(OC)c(OC)c4)[C@H]4C(=O)OC[C@H]34)OCO5)nn2)cc(OC)c1OC (single isomer, unassigned) | 8.54 µM
39 | COc1cccc(Cn2cc(C(=O)NC3c4cc5c(cc4[C@@H](c4cc(OC)c(OC)c(OC)c4)[C@H]4C(=O)OC[C@H]34)OCO5)nn2)c1 (single isomer, unassigned) | 31.3 µM
40 | COc1cc([C@@H]2c3cc4c(cc3C(NC(=O)c3cn(Cc5ccc(F)cc5)nn3)[C@H]3COC(=O)[C@H]23)OCO4)cc(OC)c1OC (single isomer, unassigned) | 78.3 µM

System: MCF7
Experiment: Antiproliferative activity against human MCF7 cells after 48 hrs by MTT assay
Type: functional, cell-based
Details: MCF7, 48 h
How it was run: as §1

Row | SMILES | IC50
41 | COc1cc([C@@H]2c3cc4c(cc3C(NC(=O)c3cn(Cc5ccc(Cl)cc5)nn3)[C@H]3COC(=O)[C@H]23)OCO4)cc(OC)c1OC (single isomer, unassigned) | 5.3 µM
42 | COc1ccc(Cn2cc(C(=O)NC3c4cc5c(cc4[C@@H](c4cc(OC)c(OC)c(OC)c4)[C@H]4C(=O)OC[C@H]34)OCO5)nn2)cc1 (single isomer, unassigned) | 3.32 µM
43 | COc1cc([C@@H]2c3cc4c(cc3C(NC(=O)c3cn(-c5ccccc5)nn3)[C@H]3COC(=O)[C@H]23)OCO4)cc(OC)c1OC (single isomer, unassigned) | 1.45 µM
44 | COc1cc([C@@H]2c3cc4c(cc3C(NC(=O)c3cn(Cc5ccccc5)nn3)[C@H]3COC(=O)[C@H]23)OCO4)cc(OC)c1OC (single isomer, unassigned) | 13.7 µM
45 | COc1cc(OC)cc(-n2cc(C(=O)NC3c4cc5c(cc4[C@@H](c4cc(OC)c(OC)c(OC)c4)[C@H]4C(=O)OC[C@H]34)OCO5)nn2)c1 (single isomer, unassigned) | 8.66 µM
46 | COc1cc(Cn2cc(C(=O)NC3c4cc5c(cc4[C@@H](c4cc(OC)c(OC)c(OC)c4)[C@H]4C(=O)OC[C@H]34)OCO5)nn2)cc(OC)c1OC (single isomer, unassigned) | 7.34 µM
47 | COc1cccc(Cn2cc(C(=O)NC3c4cc5c(cc4[C@@H](c4cc(OC)c(OC)c(OC)c4)[C@H]4C(=O)OC[C@H]34)OCO5)nn2)c1 (single isomer, unassigned) | 7.71 µM
48 | COc1cc([C@@H]2c3cc4c(cc3C(NC(=O)c3cn(Cc5ccc(F)cc5)nn3)[C@H]3COC(=O)[C@H]23)OCO4)cc(OC)c1OC (single isomer, unassigned) | 19.1 µM

System: HeLa
Experiment: Antiproliferative activity against human HeLa cells after 48 hrs by MTT assay
Type: functional, cell-based
Details: not given
How it was run: as §1

Row | SMILES | IC50
49 | COc1cc([C@@H]2c3cc4c(cc3C(NC(=O)c3cn(Cc5ccc(Cl)cc5)nn3)[C@H]3COC(=O)[C@H]23)OCO4)cc(OC)c1OC (single isomer, unassigned) | 3.57 µM
50 | COc1ccc(Cn2cc(C(=O)NC3c4cc5c(cc4[C@@H](c4cc(OC)c(OC)c(OC)c4)[C@H]4C(=O)OC[C@H]34)OCO5)nn2)cc1 (single isomer, unassigned) | 3.46 µM
51 | COc1cc([C@@H]2c3cc4c(cc3C(NC(=O)c3cn(-c5ccccc5)nn3)[C@H]3COC(=O)[C@H]23)OCO4)cc(OC)c1OC (single isomer, unassigned) | 2.47 µM
52 | COc1cc([C@@H]2c3cc4c(cc3C(NC(=O)c3cn(Cc5ccccc5)nn3)[C@H]3COC(=O)[C@H]23)OCO4)cc(OC)c1OC (single isomer, unassigned) | 18.8 µM
53 | COc1cc(OC)cc(-n2cc(C(=O)NC3c4cc5c(cc4[C@@H](c4cc(OC)c(OC)c(OC)c4)[C@H]4C(=O)OC[C@H]34)OCO5)nn2)c1 (single isomer, unassigned) | 17 µM
54 | COc1cc(Cn2cc(C(=O)NC3c4cc5c(cc4[C@@H](c4cc(OC)c(OC)c(OC)c4)[C@H]4C(=O)OC[C@H]34)OCO5)nn2)cc(OC)c1OC (single isomer, unassigned) | 10.2 µM
55 | COc1cccc(Cn2cc(C(=O)NC3c4cc5c(cc4[C@@H](c4cc(OC)c(OC)c(OC)c4)[C@H]4C(=O)OC[C@H]34)OCO5)nn2)c1 (single isomer, unassigned) | 22.6 µM
56 | COc1cc([C@@H]2c3cc4c(cc3C(NC(=O)c3cn(Cc5ccc(F)cc5)nn3)[C@H]3COC(=O)[C@H]23)OCO4)cc(OC)c1OC (single isomer, unassigned) | 29 µM
